Results pooled from the literature.
Compare with care: the assays were run in different laboratories.
Target: Serine/threonine-protein kinase ULK2 (ULK2, Homo sapiens, UniProt Q8IYT8)
Sequence (Q8IYT8 1-1036, as in one of the studies): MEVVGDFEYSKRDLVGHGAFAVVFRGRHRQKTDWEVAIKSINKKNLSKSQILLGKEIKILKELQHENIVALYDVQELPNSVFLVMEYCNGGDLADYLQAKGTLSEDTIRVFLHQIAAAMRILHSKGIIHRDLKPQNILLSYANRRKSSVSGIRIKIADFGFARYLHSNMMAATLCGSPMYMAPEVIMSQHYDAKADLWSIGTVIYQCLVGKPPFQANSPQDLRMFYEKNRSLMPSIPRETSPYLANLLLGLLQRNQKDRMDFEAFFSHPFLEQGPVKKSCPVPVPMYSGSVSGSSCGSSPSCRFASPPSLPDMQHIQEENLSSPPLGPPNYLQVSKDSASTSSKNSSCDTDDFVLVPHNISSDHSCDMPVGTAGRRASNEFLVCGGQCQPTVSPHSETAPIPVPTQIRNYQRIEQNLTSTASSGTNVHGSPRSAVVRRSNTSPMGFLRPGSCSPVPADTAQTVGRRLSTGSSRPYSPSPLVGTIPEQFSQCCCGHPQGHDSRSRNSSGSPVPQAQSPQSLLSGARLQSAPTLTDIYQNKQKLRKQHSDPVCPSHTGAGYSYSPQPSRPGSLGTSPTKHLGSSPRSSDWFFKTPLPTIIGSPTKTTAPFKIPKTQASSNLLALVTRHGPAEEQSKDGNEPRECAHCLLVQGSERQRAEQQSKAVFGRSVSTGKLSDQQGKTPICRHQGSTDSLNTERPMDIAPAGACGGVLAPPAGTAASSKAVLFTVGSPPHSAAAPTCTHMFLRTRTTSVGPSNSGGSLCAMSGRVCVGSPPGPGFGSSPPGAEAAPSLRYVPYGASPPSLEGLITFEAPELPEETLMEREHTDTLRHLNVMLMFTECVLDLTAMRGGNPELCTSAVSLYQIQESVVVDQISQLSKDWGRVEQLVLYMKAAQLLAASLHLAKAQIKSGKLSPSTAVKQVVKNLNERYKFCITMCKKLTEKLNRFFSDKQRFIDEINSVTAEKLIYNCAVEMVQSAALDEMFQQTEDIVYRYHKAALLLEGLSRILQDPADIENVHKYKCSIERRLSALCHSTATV

effect on | mode | method | tested at | endpoint | result | SMILES
binding | – | competition with immobilised ligand | 0.5 µM | remaining binding | 100% | CCCCC(=O)Nc1ccc(-c2ccc3ncn(CCC)c(=O)c3c2)cn1
binding | – | – | 1 µM | remaining binding | 106% | COc1ccc2oc(-c3ccc4nc(N)oc4c3)c/c(=N\c3ccccc3NC(=O)CCN)c2c1
binding | – | – | 1 µM | remaining binding | 100% | Cc1ccc(NC(=O)c2ccnc(C(F)(F)F)c2)cc1-c1cc(OCCO)nc(N2CCOCC2)c1
cell-free assay | – | competition with immobilised ligand | 25 µM | remaining binding | 86% | N#Cc1ccc(NC(=O)Nc2ccccc2)cc1
enzyme activity | inhibitor | – | 1 µM | inhibition | 8% | C=CC(=O)N1CCC([C@@H]2CCNc3c(C(N)=O)c(-c4ccc(Oc5ccccc5)cc4)nn32)CC1
enzyme activity | inhibitor | – | 0.2 µM | inhibition | 5.21% | C#Cc1cc(-c2cc(Nc3nc(N[C@@H](C)c4ccc(F)cn4)ncc3Cl)n[nH]2)ccc1C=O
binding | – | – | 1 µM | remaining binding | 78% | CN1CCN(C(=O)c2ccc(NC(=O)Nc3ccc(N(C)c4ccnc(Nc5ccc(CS(C)(=O)=O)cc5)n4)cc3)cc2)CC1
enzyme activity | inhibitor | – | 1 µM | inhibition | 13% | C=CC(=O)N1CCC[C@@H](n2nc(-c3ccc(Oc4ccccc4)cc3)c3c(N)ncnc32)C1
